Bioassay records deposited in PubChem by several laboratories.
NF-kB neuron act: compounds increasing NF-kB expression in human neuronal cells; NF-kB reporter expression; hits give high values; fold change at 12.5 µM; actives 1.6% (n = 190,000); AID 1239; in the data active = fold change above about 3.3
STAT3 blocker: STAT3 signaling inhibition | U3A cells, IL-6 STAT3-luciferase reporter, luminescence; host cell line lacks STAT1 | inhibition, % at 5.5 µM | actives 0.89% (n = 190,000) | AID 862;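 active = inhibition above the mean inhibition across all screened compounds plus 3 SD, cut at about 44% in these data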
APP 5'UTR act: APP 5'UTR luciferase reporter activation | SH-SY5Y APP 5'UTR luciferase reporter, luminescence; zero percent = DMSO vehicle wells | activation, % at 2 µM | actives 1% (n = 190,000);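 active = activation above a set limit, based on mean plus 3 SD of controls, cut at about 140% in these data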
STAT3 act-1: STAT3 signaling activation | U3A cells, IL-6 STAT3-luciferase reporter, luminescence; 100% = signal with IL-6 EC80 alone | activation (% of control), % at 5.6 µM | actives 0.91% (n = 190,000) | AID 871;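 active = activation above the screen-wide mean of compound activation plus 3 SD, cut at about 130% in these data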
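Material: human STAT1-deficient U3A cells with stable STAT3-luciferase reporter / Probe or stimulus: IL-6 stimulus at 33 ng/mL final / Schedule: 1 h compound pre-exposure, 6 h IL-6 stimulation, 37 °C / Technique: luminescence / Read-out basis: percent of IL-6-only median luminescence / Control set: IL-6-only high control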
STAT1 act-1: activators of IFN-gamma induced STAT1 signaling; activation (% of control), % at 5.5 µM; AID 932; actives 2.6% (n = 200,000); NIH 3T3 STAT1-luciferase reporter, luminescence; 100% = IFN-gamma alone, no compound;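 active = activation above the screen-wide mean activation plus 3 SD, cut at about 130% in these data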
STAT1 inh: STAT1 signaling inhibition | NIH 3T3 STAT1-luciferase reporter, IFN-gamma, luminescence | inhibition, % at 5.5 µM | actives 0.35% (n = 200,000);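 active = inhibition above a set limit, the mean inhibition across all tested compounds plus 3 SD, cut at about 34% in these data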
STAT3 act-2: STAT3 activation, confirmation assay | potentiation (% of control), % at 5.7 µM | U3A STAT3-luciferase reporter, IL-6 potentiation, luminescence; U3A cells lack STAT1; 100 means same as IL-6 alone | AID 1267 | actives 64% (n = 1,200) | shares compounds with STAT3 act-1;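 active = percent activation of the STAT3 luciferase reporter above a set limit taken from the earlier primary screen, cut at about 130% in these data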
NFkB act 2: NF-kappaB activation in STAT3 activator counter-screen; shares compounds with STAT3 act-1; human cells, NF-kappaB reporter activation; activation (% of control), % at 5.7 µM; actives 11% (n = 1,200); in the data active = activation above about 120%;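 also: reporter induced by TNF-alpha stimulation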
STAT1 act-2: counter-screen for STAT3 activators: STAT1 activation. actives 13% (n = 1,200). shares compounds with STAT3 act-1. NIH 3T3 STAT1-luciferase reporter, IFN-gamma, luminescence. activation (% of control), % at 5.7 µM;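 active = activation above the solvent-only control well mean plus 3 SD, set per screening run, cut at about 120% in these data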
Each line names hits and unclear results; the compound was inactive in the other large screens (follow-up assays come after a bar, where shown). Compounds with a hit are over-represented: about 5.1% of the library has one in this group of screens.

CC1=C(C)CC(C(=O)N2CCN(Cc3ccc4c(c3)OCO4)CC2)C(C(=O)O)C1 (stereo not given)	none
CCn1c(COc2ccc(C)cc2)nnc1SCc1ccc(C#N)cc1	none
COc1ccccc1C(=O)Nc1nnc(C)s1	none
O=C(N/N=C/c1ccc(-c2cccc([N+](=O)[O-])c2)o1)c1cccs1	STAT3 act-1 137 | STAT3 act-2 inactive | NFkB act 2 inactive | STAT1 act-2 inactive
CCOc1ccc(NC(=O)c2ccccc2NC(=O)CN(C)CC(=O)Nc2ccc(C)cc2)cc1	STAT3 act-1 149 | STAT3 act-2 inactive | NFkB act 2 inactive | STAT1 act-2 inactive
Oc1ccccc1/C=N/n1c2ccccc2c2ccccc21	STAT3 act-1 147 | STAT3 act-2 137 | NFkB act 2 inactive | STAT1 act-2 inactive
COc1cccc(NC(=O)Nc2ccc(CC(=O)O)cc2)c1	none
Cn1ccnc1Sc1ccc(/C=N/NC(=O)c2ccccc2O)cc1[N+](=O)[O-]	STAT3 act-1 149 | STAT3 act-2 177 | NFkB act 2 inactive | STAT1 act-2 124
O=c1[nH]nc(Cc2ccc3ccccc3n2)c2ccccc12	STAT3 act-1 147 | STAT3 act-2 inactive | NFkB act 2 inactive | STAT1 act-2 inactive
CC(C)CCNC(=O)Cc1ccccc1[N+](=O)[O-]	STAT3 act-1 150 | STAT3 act-2 inactive | NFkB act 2 inactive | STAT1 act-2 inactive
O=C1NC2(CCCCCC2)C(=O)N1Cc1ccc([N+](=O)[O-])cc1	none
Oc1c(-c2cc(-c3ccco3)[nH]n2)ccc2ccccc12	NF-kB neuron act 8.7, STAT3 act-1 164 | STAT3 act-2 166 | NFkB act 2 154 | STAT1 act-2 inactive
CN1C(=O)COc2ccc(C(=O)c3oc4ccccc4c3-c3cnc4c(c3)COc3ccccc3-4)cc21	none
CCC(=O)Nc1ccc2c(c1)C(=O)N(C)C2=O	none
COC(=O)c1[nH]c2ccc(F)cc2c1NS(=O)(=O)c1ccc(OC)cc1OC	STAT3 act-1 143 | STAT3 act-2 inactive | NFkB act 2 inactive | STAT1 act-2 inactive
Cc1cc(C=C2C(=O)c3ccccc3C2=O)c(C)n1-c1ccc(C(=O)O)cc1	none
CCOC(=O)c1sc(NCc2ccco2)c(-c2nc3ccccc3s2)c1N	STAT3 act-1 158 | STAT3 act-2 136 | NFkB act 2 inactive | STAT1 act-2 inactive
O=C(O/N=C(\c1ccccc1)c1ccccn1)c1ccc(Cl)c(Cl)c1	none
Cc1ccc(-c2nnn(CC(=O)N(c3ccccc3F)C(C(=O)NCC3CCCO3)c3c[nH]c4ccccc34)n2)cc1 (stereo not given)	STAT3 act-1 145.1 | STAT3 act-2 inactive | NFkB act 2 inactive | STAT1 act-2 inactive
O=C(COC(=O)c1cccs1)Nc1ccc(S(=O)(=O)N2CCOCC2)cc1	none
C/C(=N\NC(=O)C(=O)N/N=C(\C)c1cccc(O)c1)c1cccc(O)c1	none
CCc1cccc(NC(=O)C(NC(=O)C2CCCCC2)C(C)C)c1 (stereo not given)	none
Cc1nnnn1CC(=O)Nc1cccc([N+](=O)[O-])c1	none
CCc1ccc(OCC(=O)NC(=S)Nc2ccc(S(=O)(=O)NC3CCCCC3)cc2)cc1	none
Cc1ccc[n+](CC(=O)Nc2cc(C(F)(F)F)ccc2N2CCOCC2)c1	none
CCOc1ccc2nc(N/C(N)=N/C(=S)Nc3ccc(C)c(C)c3)nc(C)c2c1	none
O=C1c2ccccc2C(=O)N1OCc1ccccc1[N+](=O)[O-]	none
O=C(NCC1CCCO1)c1ccc(COc2ccc(F)cc2)o1 (stereo not given)	STAT3 act-1 138 | STAT3 act-2 inactive | NFkB act 2 inactive | STAT1 act-2 inactive
CCOC(=O)C1=C(NC(=S)NC(=O)c2ccccc2)c2ccccc2CC1(C)CC (stereo not given)	none
O=C(OCc1cn(-c2ccc(Cl)c(Cl)c2)nn1)c1ccccc1	none
O=C(N/N=C/c1ccsc1)c1ccccn1	none
O=C(Nc1ccccn1)c1c(O)c2cccc3c2n(c1=O)CCC3	STAT3 act-1 157 | STAT3 act-2 146 | NFkB act 2 inactive | STAT1 act-2 inactive
O=C(Nc1ccccc1O)c1csc2c1CCCC2	STAT3 act-1 151 | STAT3 act-2 149 | NFkB act 2 inactive | STAT1 act-2 inactive
c1ccc(SCc2nc3ccccc3[nH]2)cc1	none
CCOC(=O)COc1ccc2ccccc2c1/C=C/[N+](=O)[O-]	none
COc1cccc(-c2nc(N3CCCCC3C)c3ccccc3n2)c1O (stereo not given)	STAT3 act-1 138 | STAT3 act-2 138 | NFkB act 2 inactive | STAT1 act-2 inactive
Cc1ccc(N=Nc2c(N)nn3c(C)cc(C)nc23)cc1	none
Cc1ccc(NC(=O)C2CCCN(C(=O)c3ccc(Cl)cc3)C2)c(C)c1 (stereo not given)	none
S=c1[nH]nc(CSc2nc3ccccc3s2)o1	STAT3 act-1 142 | STAT3 act-2 142 | NFkB act 2 inactive | STAT1 act-2 inactive
Cc1ccc(C)c(C(=O)CCC(=O)NCc2ccc(Cl)cc2)c1	none
Cc1c(C(=O)NCc2cccnc2)oc2ccc(S(=O)(=O)N3CC(C)CC(C)C3)cc12 (stereo not given)	STAT3 act-1 136.4 | STAT3 act-2 159.8 | NFkB act 2 inactive | STAT1 act-2 inactive
C=CCN=c1scc(C)n1/N=C/c1ccc(O)c(O)c1	none
CC(C)Cc1cc(C(=O)Nc2cc(Cl)ccc2Cl)no1	STAT3 act-1 138 | STAT3 act-2 137 | NFkB act 2 inactive | STAT1 act-2 inactive
CCOC(=O)CC1C(=O)NCCN1C(=O)c1cc2c(=O)n3cccc(C)c3nc2s1 (stereo not given)	STAT3 act-1 164 | STAT3 act-2 139 | NFkB act 2 inactive | STAT1 act-2 inactive
CCc1ccc2c(c1)C(=O)c1ccccc1C2=O	NF-kB neuron act 3.5, STAT3 act-1 142 | STAT3 act-2 151 | NFkB act 2 131 | STAT1 act-2 165
COC(=O)C1=C(NC(=O)c2ccc(Br)cc2)CCS1	STAT3 act-1 146 | STAT3 act-2 133 | NFkB act 2 inactive | STAT1 act-2 inactive
O=C(NCc1ccco1)c1cccn2c(=O)c3cc4ccccc4cc3nc12	STAT3 act-1 196 | STAT3 act-2 162 | NFkB act 2 inactive | STAT1 act-2 inactive
COc1ccc(-c2nc3scc(-c4ccccc4)n3n2)cc1	STAT3 act-1 160 | STAT3 act-2 144 | NFkB act 2 inactive | STAT1 act-2 inactive
